By LD50 is commonly meant the dose at which mortality reaches 50%.

Drawing on ChEMBL document CHEMBL1155777, “Increased survival after gemfibrozil treatment of severe mouse influenza” (Antimicrob Agents Chemother, 2007), this text covers Activity, LD50 and survival for one compound.

For data set [1], the system named is H2N2 subtype. In words: Antiviral activity against Influenza A virus (A/Japan/305/57(H2N2)) infected BALB/c mouse assessed as infection-induced weight loss at 20 mg/kg, ip administered once daily from day 4 to 10 post viral challenge measured on day 8 postinfection. The data set is classed as functional, Influenza A virus (A/Japan/305/1957(H2N2)). The conditions noted are these: route intraperitoneal. The gist of the method:
(§1)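 Gemfibrozil in 100% propylene glycol, 10 µl/mouse i.p., once daily days 4–10 after virus exposure; vehicle-only controls on the same days. Mice weighed before infection, then daily days 4–12 inclusive; loss tracked against pre-infection weight.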

In data set [2] the test system is H2N2 subtype. In words: Antiviral activity against Influenza A virus (A/Japan/305/57(H2N2)) infected BALB/c mouse assessed as infection-induced weight loss at 60 mg/kg, ip administered once daily from day 4 to 10 post viral challenge measured on day 12 postinfection. The data set is classed as functional, Influenza A virus (A/Japan/305/1957(H2N2)). The settings on record: route intraperitoneal. An outline of the steps: as §1

Data set [3] in a line: Toxicity in mouse assessed as lethal dose. The format is organism-based. The settings on record: in vivo.
Data set [4] has as its system H2N2 subtype. In words: Antiviral activity against Influenza A virus (A/Japan/305/57(H2N2)) infected BALB/c mouse assessed as infection-induced weight loss at 40 mg/kg, ip administered once daily from day 4 to 10 post viral challenge measured on day 6 postinfection. The data set is classed as functional, Influenza A virus (A/Japan/305/1957(H2N2)). The settings on record: route intraperitoneal. An outline of the steps: as §1

In data set [5] the test system is Mus musculus. In words: Increase in survival of LPS-induced BALB/c mouse severe systemic infection model at 60 mg/kg, ip administered as single dose 1 hr before LPS challenge. The conditions noted are these: route intraperitoneal. The data set is classed as functional. An outline of the steps: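 LPS (E. coli O111:B4) 30 mg/kg i.p.; single 60 mg/kg i.p. dose in propylene glycol given 1 h before LPS; vehicle-only controls. n = 20 per group, single experiment; survival followed 14 days; log rank test.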

Data set [6] relates to H2N2 subtype. In words: Antiviral activity against Influenza A virus (A/Japan/305/57(H2N2)) infected BALB/c mouse assessed as infection-induced weight loss at 60 mg/kg, ip administered once daily from day 4 to 10 post viral challenge measured on day 6 postinfection. The data set is classed as functional, Influenza A virus (A/Japan/305/1957(H2N2)). The settings on record: route intraperitoneal. The gist of the method: as §1

In data set [7] the test system is H2N2 subtype. Kind of data set: Antiviral activity against Influenza A virus (A/Japan/305/57(H2N2)) infected BALB/c mouse assessed as infection-induced weight loss at 20 mg/kg, ip administered once daily from day 4 to 10 post viral challenge measured on day 10 postinfection. The data set is classed as functional, Influenza A virus (A/Japan/305/1957(H2N2)). The conditions noted are these: route intraperitoneal. An outline of the steps:
as §1

Data set [8] concerns H2N2 subtype. Kind of data set: Antiviral activity against Influenza A virus (A/Japan/305/57(H2N2)) infected BALB/c mouse assessed as infection-induced weight loss at 60 mg/kg, ip administered once daily from day 4 to 10 post viral challenge measured on day 8 postinfection. The format is functional, Influenza A virus (A/Japan/305/1957(H2N2)). The settings on record: route intraperitoneal. The gist of the method: as §1

Data set [9] deals with H2N2 subtype. In words: Antiviral activity against Influenza A virus (A/Japan/305/57(H2N2)) infected BALB/c mouse assessed as mouse survival at 20 mg/kg, ip administered once daily from day 4 to 10 post viral challenge. The data set is classed as functional, Influenza A virus (A/Japan/305/1957(H2N2)). The settings on record: 96 h, route intraperitoneal. The gist of the method: (§2)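 Propylene glycol vehicle, 10 µl/mouse i.p., once daily days 4–10 post-infection; vehicle controls. Survival followed 30 days. 20/40/60 mg/kg in one experiment (n = 9–10 per group); 60 mg/kg also pooled from four experiments (vehicle n = 50, drug n = 46). Log rank test on survival time; Cox proportional hazards model for hazard ratios.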

For data set [10], the system named is H2N2 subtype. In words: Antiviral activity against Influenza A virus (A/Japan/305/57(H2N2)) infected BALB/c mouse assessed as infection-induced weight loss at 20 mg/kg, ip administered once daily from day 4 to 10 post viral challenge measured on day 12 postinfection. The data set is classed as functional, Influenza A virus (A/Japan/305/1957(H2N2)). The settings on record: route intraperitoneal. An outline of the steps:
as §1

The subject of data set [11] is Mus musculus. In words: Increase in survival of LPS-induced BALB/c mouse severe systemic infection model at 60 mg/kg, ip administered as single dose 2 hrs before LPS challenge. The format is functional. The conditions noted are these: route intraperitoneal.
Data set [12] relates to H2N2 subtype. In words: Antiviral activity against Influenza A virus (A/Japan/305/57(H2N2)) infected BALB/c mouse assessed as mouse survival at 60 mg/kg, ip administered once daily from day 4 to 10 post viral challenge. The data set is classed as functional, Influenza A virus (A/Japan/305/1957(H2N2)). The settings on record: 96 h, route intraperitoneal. The gist of the method: as §2

The subject of data set [13] is H2N2 subtype. Kind of data set: Antiviral activity against Influenza A virus (A/Japan/305/57(H2N2)) infected BALB/c mouse assessed as infection-induced weight loss at 60 mg/kg, ip administered once daily from day 4 to 10 post viral challenge measured on day 10 postinfection. The data set is classed as functional, Influenza A virus (A/Japan/305/1957(H2N2)). The settings on record: route intraperitoneal. An outline of the steps: as §1

In data set [14] the test system is H2N2 subtype. In words: Antiviral activity against Influenza A virus (A/Japan/305/57(H2N2)) infected BALB/c mouse assessed as infection-induced weight loss at 40 mg/kg, ip administered once daily from day 4 to 10 post viral challenge measured on day 12 postinfection. The format is functional, Influenza A virus (A/Japan/305/1957(H2N2)). The conditions noted are these: route intraperitoneal. An outline of the steps: as §1

The subject of data set [15] is H2N2 subtype. Kind of data set: Antiviral activity against Influenza A virus (A/Japan/305/57(H2N2)) infected BALB/c mouse assessed as infection-induced weight loss at 20 mg/kg, ip administered once daily from day 4 to 10 post viral challenge measured on day 4 postinfection. The settings on record: route intraperitoneal. The data set is classed as functional, Influenza A virus (A/Japan/305/1957(H2N2)). An outline of the steps: as §1

Data set [16] relates to H2N2 subtype. Kind of data set: Antiviral activity against Influenza A virus (A/Japan/305/57(H2N2)) infected BALB/c mouse assessed as infection-induced weight loss at 40 mg/kg, ip administered once daily from day 4 to 10 post viral challenge measured on day 10 postinfection. The data set is classed as functional, Influenza A virus (A/Japan/305/1957(H2N2)). The conditions noted are these: route intraperitoneal. An outline of the steps: as §1

Data set [17] deals with H2N2 subtype. In words: Antiviral activity against Influenza A virus (A/Japan/305/57(H2N2)) infected BALB/c mouse assessed as infection-induced weight loss at 60 mg/kg, ip administered once daily from day 4 to 10 post viral challenge measured on day 4 postinfection. The format is functional, Influenza A virus (A/Japan/305/1957(H2N2)). The conditions noted are these: route intraperitoneal. An outline of the steps: as §1

Data set [18] concerns H2N2 subtype. Kind of data set: Antiviral activity against Influenza A virus (A/Japan/305/57(H2N2)) infected BALB/c mouse assessed as mouse survival at 40 mg/kg, ip administered once daily from day 4 to 10 post viral challenge. The conditions noted are these: 96 h, route intraperitoneal. The format is functional, Influenza A virus (A/Japan/305/1957(H2N2)). The gist of the method:
as §2

Data set [19] relates to H2N2 subtype. Kind of data set: Antiviral activity against Influenza A virus (A/Japan/305/57(H2N2)) infected BALB/c mouse assessed as infection-induced weight loss at 40 mg/kg, ip administered once daily from day 4 to 10 post viral challenge measured on day 8 postinfection. The data set is classed as functional, Influenza A virus (A/Japan/305/1957(H2N2)). The conditions noted are these: route intraperitoneal. An outline of the steps: as §1

Data set [20] has as its system H2N2 subtype. Kind of data set: Antiviral activity against Influenza A virus (A/Japan/305/57(H2N2)) infected BALB/c mouse assessed as infection-induced weight loss at 40 mg/kg, ip administered once daily from day 4 to 10 post viral challenge measured on day 4 postinfection. The data set is classed as functional, Influenza A virus (A/Japan/305/1957(H2N2)). The settings on record: route intraperitoneal. The gist of the method:
as §1

Data set [21] deals with H2N2 subtype. Kind of data set: Antiviral activity against Influenza A virus (A/Japan/305/57(H2N2)) infected BALB/c mouse assessed as infection-induced weight loss at 20 mg/kg, ip administered once daily from day 4 to 10 post viral challenge measured on day 6 postinfection. The data set is classed as functional, Influenza A virus (A/Japan/305/1957(H2N2)). The conditions noted are these: route intraperitoneal. The gist of the method: as §1

Regarding `Cc1ccc(C)c(OCCCC(C)(C)C(=O)O)c1` [GEMFIBROZIL], the Activity in the data set on H2N2 subtype [1] was 75.1%; with H2N2 subtype [2] it was 81.8%; with H2N2 subtype [4] it was 75.6%; with H2N2 subtype [6] it was 77.1%; with H2N2 subtype [7] it was 75.2%; in the data set with H2N2 subtype [8], 73.2%. The Activity in the data set with H2N2 subtype [10] was 79%; in the data set with H2N2 subtype [13] it was 78%; in the data set on H2N2 subtype [14], 77.1%; in the data set on H2N2 subtype [15], 87.9%; in the data set with H2N2 subtype [16] it was 73.4%; in the data set on H2N2 subtype [17], 86.5%. Moreover, the Activity in the data set on H2N2 subtype [19] amounted to 72.2%; with H2N2 subtype [20], 87%; with H2N2 subtype [21], 77.5%. Further, the LD50 in data set [3] worked out at 3160 mg/kg. In addition, the survival at 60 mg/kg with Mus musculus [5] is 25%; with Mus musculus [11], 10%; with H2N2 subtype [12], 52%. In the data set on H2N2 subtype [9], the survival at 20 mg/kg was found to be 30%. In addition, the survival at 40 mg/kg with H2N2 subtype [18] is 44%.
